Assay results from ChEMBL document CHEMBL3822380, “Simple avarone mimetics as selective agents against multidrug resistant cancer cells” (Eur J Med Chem, 2016).
In brackets after ≈: the same amount, converted by molar mass. Activity calls are given as the source filed them.

Key:
[1] = system: Proteus hauseri; test: Antibacterial activity against Proteus hauseri ATCC 13315 by broth microdilution method; assay type: functional
In short: (§1)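 Broth microdilution per NCCLS. Compounds dissolved in DMSO as 10 mg/mL stock, diluted in Mueller Hinton broth (bacteria) or Sabouraud dextrose broth (fungi). Amikacin served as the positive control for bacteria and nystatin for fungi.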

[2] = system: Saccharomyces cerevisiae; test: Antifungal activity against Saccharomyces cerevisiae ATCC 9763 by broth microdilution method; assay type: functional; in short: as §1
[3] = system: NCI-H460; test: Induction of superoxide anion generation in human NCI-H460 cells at 25 uM after 72 hrs by DHE staining-based flow cytometric analysis relative to control; assay type: functional, cell-based
In short: (§2)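 Seeded as for cell death (50,000 or 100,000 cells/well), treated 72 h at 25 µM, with CDDP 5 µM as control. Adherent cells trypsinized and loaded with 1 µM DHE for 30 min at 37 °C in the dark, then washed twice in PBS. Flow cytometry at ex 488/em 585 nm (FL2-H). Mean fluorescence intensity corrected for autofluorescence and compared with untreated control.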

[4] = system: Micrococcus luteus; test: Antibacterial activity against Micrococcus luteus ATCC 4698 by broth microdilution method; assay type: functional; details: NCTC 2665; in short: as §1
[5] = system: Aspergillus brasiliensis; test: Antifungal activity against Aspergillus brasiliensis ATCC 16404 by broth microdilution method; assay type: functional; in short: as §1
[6] = system: Staphylococcus aureus; test: Antibacterial activity against Staphylococcus aureus ATCC 6538 by broth microdilution method; assay type: functional; in short: as §1
[7] = system: Kocuria rhizophila; test: Antibacterial activity against Kocuria rhizophila ATCC 9341 by broth microdilution method; assay type: functional; details: DC2201; in short: as §1
[8] = system: NCI-H460; test: Induction of apoptosis in human NCI-H460 cells assessed as late apoptotic/necrotic cells at 25 uM after 72 hrs by annexin-V/propidium iodide staining-based flow cytometric analysis (reference value: 0.2%); assay type: functional
[9] = system: NCI-H460; test: Induction of apoptosis in multidrug resistant human NCI-H460 cells assessed as dead cells at 25 uM after 72 hrs by annexin-V/propidium iodide staining-based flow cytometric analysis (reference value: 1.5%); assay type: functional
[10] = system: Salmonella enteritidis; test: Antibacterial activity against Salmonella enterica subsp. enterica serovar Enteritidis ATCC 13076 by broth microdilution method; assay type: functional; in short: as §1
[11] = system: NCI-H460; test: Induction of apoptosis in multidrug resistant human NCI-H460 cells assessed as late apoptotic/necrotic cells at 25 uM after 72 hrs by annexin-V/propidium iodide staining-based flow cytometric analysis (reference value: 1%); assay type: functional
[12] = system: Candida albicans; test: Antifungal activity against Candida albicans ATCC 10231 by broth microdilution method; assay type: functional; in short: as §1
[13] = system: Clostridium sporogenes; test: Antibacterial activity against Clostridium sporogenes ATCC 19404 by broth microdilution method; assay type: functional; in short: as §1
[14] = system: NCI-H460; test: Induction of apoptosis in human NCI-H460 cells assessed as early apoptotic cells at 25 uM after 72 hrs by annexin-V/propidium iodide staining-based flow cytometric analysis (reference value: 0.3%); assay type: functional
[15] = system: NCI-H460; test: Induction of apoptosis in multidrug resistant human NCI-H460 cells assessed as live cells at 25 uM after 72 hrs by annexin-V/propidium iodide staining-based flow cytometric analysis (reference value: 96.4%); assay type: functional
[16] = system: NCI-H460; test: Induction of superoxide anion generation in multidrug resistant human NCI-H460 cells at 25 uM after 72 hrs by DHE staining-based flow cytometric analysis relative to control; assay type: functional, cell-based; in short: as §2
[17] = Selectivity ratio of IC30/IC50 for human HaCaT cells to IC30/IC50 for human NCI-H460 cells; assay type: ADME, cell-based; details: HaCaT cells versus NCI-H460 cells
In short: (§3)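 Fold threshold of 1.5 used to call selectivity to cancer cells, resistance, or selectivity to MDR cells.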

[18] = Selectivity ratio of IC30/IC50 for human HaCaT cells to IC30/IC50 for multidrug resistant human NCI-H460 cells; assay type: ADME, cell-based; details: HaCaT cells versus multidrug resistant NCI-H460 cells; in short: as §3
[19] = system: NCI-H460; test: Induction of apoptosis in human NCI-H460 cells assessed as live cells at 25 uM after 72 hrs by annexin-V/propidium iodide staining-based flow cytometric analysis (reference value: 98.3%); assay type: functional
[20] = system: NCI-H460; test: Induction of mitochondrial membrane potential depolarization in human NCI-H460 cells at 25 uM after 15 mins by JC1-staining-based flow cytometric analysis; assay type: functional, cell-based
In short: (§4)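 Cells treated with 25 µM compound, with CDDP 5 µM as control. Stained with JC-1 for 15 min at 37 °C in a CO2 incubator, washed twice in assay buffer and resuspended in PBS. Flow cytometry read red aggregate (FL2-H) versus green monomer (FL1-H) fluorescence. Live cells were also imaged by fluorescence microscopy.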

[21] = system: Bacillus spizizenii; test: Antibacterial activity against Bacillus subtilis ATCC 6633 by broth microdilution method; assay type: functional; in short: as §1
[22] = system: NCI-H460; test: Cytotoxicity against human NCI-H460 cells after 72 hrs by MTT assay; assay type: functional, cell-based; details: NCI-H460, 72 h
In short: (§5)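 Seeding in 96-well plates at 1000 (NCI-H460), 2000 (NCI-H460/R) or 4000 (HaCaT) cells/well, treated after 24 h for 72 h. MTT at 0.4 mg/mL final, 4 h at 37 °C. Formazan dissolved in DMSO, absorbance read at 540 nm. Inhibition % = (1 − A treated/A untreated)×100. IC30 and IC50 obtained by linear regression.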

[23] = system: NCI-H460; test: Induction of apoptosis in human NCI-H460 cells assessed as dead cells at 25 uM after 72 hrs by annexin-V/propidium iodide staining-based flow cytometric analysis (reference value: 1.2%); assay type: functional
[24] = system: NCI-H460; test: Cytotoxicity against multidrug resistant human NCI-H460 cells after 72 hrs by MTT assay; assay type: functional, cell-based; details: NCI-H460, 72 h; in short: as §5
[25] = Induction of apoptosis in human HaCaT cells assessed as live cells at 25 uM after 72 hrs by annexin-V/propidium iodide staining-based flow cytometric analysis (reference value: 96.8%); assay type: cell-based; details: read-out: Activity
[26] = system: NCI-H460; test: Selectivity ratio of IC30/IC50 for human NCI-H460 cells to IC30/IC50 for multidrug resistant human NCI-H460 cells; assay type: functional; in short: as §3
[27] = system: Escherichia coli; test: Antibacterial activity against Escherichia coli ATCC 25922 by broth microdilution method; assay type: functional; in short: as §1
[28] = system: NCI-H460; test: Induction of mitochondrial membrane potential depolarization in multidrug resistant human NCI-H460 cells at 25 uM after 15 mins by JC1-staining-based flow cytometric analysis; assay type: functional, cell-based; in short: as §4
[29] = system: NCI-H460; test: Induction of apoptosis in multidrug resistant human NCI-H460 cells assessed as early apoptotic cells at 25 uM after 72 hrs by annexin-V/propidium iodide staining-based flow cytometric analysis (reference value: 1.1%); assay type: functional
[30] = system: HaCaT; test: Induction of mitochondrial membrane potential depolarization in human HaCaT cells at 25 uM after 15 mins by JC1-staining-based flow cytometric analysis; assay type: cell-based; details: 0.25 h; in short: as §4
[31] = system: HaCaT; test: Induction of apoptosis in human HaCaT cells assessed as late apoptotic/necrotic cells at 25 uM after 72 hrs by annexin-V/propidium iodide staining-based flow cytometric analysis (reference value: 0.2%); assay type: cell-based
[32] = system: HaCaT; test: Induction of apoptosis in human HaCaT cells assessed as dead cells at 25 uM after 72 hrs by annexin-V/propidium iodide staining-based flow cytometric analysis (reference value: 2.8%); assay type: cell-based
[33] = system: Pseudomonas aeruginosa; test: Antibacterial activity against Pseudomonas aeruginosa ATCC 9027 by broth microdilution method; assay type: functional; in short: as §1
[34] = system: HaCaT; test: Induction of apoptosis in human HaCaT cells assessed as early apoptotic cells at 25 uM after 72 hrs by annexin-V/propidium iodide staining-based flow cytometric analysis (reference value: 0.2%); assay type: cell-based
[35] = system: HaCaT; test: Cytotoxicity against human HaCaT cells after 72 hrs by MTT assay; assay type: cell-based; details: for IC50: Homo sapiens, HaCaT; for IC30: human, hacat; in short: as §5
[36] = system: HaCaT; test: Induction of superoxide anion generation in human HaCaT cells at 25 uM after 72 hrs by DHE staining-based flow cytometric analysis relative to control; assay type: cell-based; in short: as §2
[37] = system: Micrococcus luteus; test: Antibacterial activity against Micrococcus luteus ATCC 10240 by broth microdilution method; assay type: functional; in short: as §1
[38] = system: NCI-H460; test: Resistance index, ratio of IC30/IC50 for multidrug resistant human NCI-H460 cells to IC30/IC50 for human NCI-H460 cells; assay type: functional; in short: as §3

| SMILES | MIC [1] | MIC [2] | MIC [4] | MIC [5] | MIC [6] | MIC [7] | MIC [10] | MIC [12] | MIC [13] | selectivity ratio [17] | selectivity ratio [18] | MIC [21] | IC30 [22] | IC50 [22] | IC30 [24] | IC50 [24] | MIC [27] | MIC [33] | IC50 [35] | IC30 [35] | further results |
| --- | --- | --- | --- | --- | --- | --- | --- | --- | --- | --- | --- | --- | --- | --- | --- | --- | --- | --- | --- | --- | --- |
| CC(C)(C)C1=CC(=O)C=C(NCCc2ccccc2)C1=O | 17700 µM (≈ 5010 µg/mL) | 34 µM (≈ 9.63 µg/mL) | 2210 µM (≈ 626 µg/mL) | 1110 µM (≈ 313 µg/mL) | 9 µM (≈ 2.55 µg/mL) | 17700 µM (≈ 5010 µg/mL) | 4420 µM (≈ 1250 µg/mL) | 34 µM (≈ 9.63 µg/mL) | 4420 µM (≈ 1250 µg/mL) | ≤ 1.5 | ≤ 1.5 | 4420 µM (≈ 1250 µg/mL) | 7 µM | 14 µM | 3 µM | 6 µM | 9 µM (≈ 2.55 µg/mL) | 4420 µM (≈ 1250 µg/mL) | 23 µM | 19 µM | Activity [3]: inactive; Activity [8]: 9.5%; Activity [9]: 40.3%; Activity [11]: 11.8%; Activity [14]: 2.4%; Activity [15]: 45.9%; Activity [16]: Active; Activity [19]: 66.1%; Activity [20]: Active; Activity [23]: 22%; viability at 72 h, 25 µM [25]: 74.8%; selectivity ratio [26]: <=1.5; Activity [28]: Active; Activity [29]: 2%; Activity [30]: Non-toxic; Activity [31]: 6.9%; Activity [32]: 14.2%; Activity [34]: 4.1%; Activity [36]: Non-toxic; MIC [37]: 34 µM (≈ 9.63 µg/mL) |
| CCCCNC1=CC(=O)C(C(C)(C)C)=CC1=O | 1240 µM (≈ 291 µg/mL) | 154 µM (≈ 36.2 µg/mL) | 2470 µM (≈ 581 µg/mL) | 2460 µM (≈ 580 µg/mL) | 38 µM (≈ 8.94 µg/mL) | 2470 µM (≈ 581 µg/mL) | 620 µM (≈ 146 µg/mL) | 77 µM (≈ 18.1 µg/mL) | 1240 µM (≈ 291 µg/mL) | ≤ 1.5 | ≤ 1.5 | 1240 µM (≈ 291 µg/mL) | 5 µM | 36 µM | 19 µM | 72 µM | 19 µM (≈ 4.47 µg/mL) | 620 µM (≈ 146 µg/mL) | > 100 µM | 50 µM | Ratio [38]: <=1.5; MIC [37]: 38 µM (≈ 8.94 µg/mL) |
